The source made the active and inactive calls.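 How the source made its calls, unless noted: active means viability loss from added drug above about 55%, and viability with drug at most 40%, in both replicates (limit read from the data, passing the limit was not always enough); inconclusive means both conditions met in only one replicate; inactive means neither replicate meets both conditions.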
Key:
[1] = Her2 expression decrease, cell viability multiplex – SKBR3 breast tumor cells, AlphaScreen, ATP viability, primary screen (AID 461;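 active means Her2 level under about 52% in both replicate screens, with viability over 70% of control, limit read from the data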;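 on Her2 level: lower value means less Her2 protein in the cells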;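 on viability: percent of carrier control wells set as 100% viability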); conditions: SKBR3 Her2 protein level, 18-24 h, measured here: SKBR3 viability, ATP luminescence, at 10 µM
[2] = target: Receptor tyrosine-protein kinase erbB-2 (Homo sapiens) (UniProt P04626); assay: as above; conditions: 18-24 h, at 10 µM, stronger effect = lower value
[3] = reduced viability of SK-BR-3 breast cancer cells – cell-based, 24 h, human, pilot screen (AID 572;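 active means viability at or below 10% of carrier control in both of two separate runs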;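 further: compound exposure lasted between 18 and 24 h rather than exactly 24 h; 100% = carrier-treated control wells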); conditions: SK-BR-3 viability, CellTiter-Glo luminescence, at 10 µM, stronger effect = lower value
[4] = HUVEC growth inhibition – cell-based, human, primary screen (AID 575;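 active means viability at or below 30% in both replicate assays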;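 further: 100% = median of untreated cell wells with 0.1% DMSO on each plate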); conditions: HUVEC proliferation, CellTiter-Glo luminescence, 72 h; at 10 µM; stronger effect = lower value
In short: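 material = primary HUVEC, no more than 12 passages | input = 1250 cells per well | controls = vehicle and MePR control wells | measured by = CTG luminescence | times = 72 h compound incubation | format = collagen-coated 384-well format | read-out = % viability vs DMSO wells | doses = single 10 µM dose, 0.1% DMSO, from 5x medium stock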

[5] = H69AR cell proliferation blockers – human, duplicate replicates, primary screen (AID 580;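 active means viability at or under a set limit in both replicates, limit being median viability minus 3 SD, cut at about 48% in these data, passing the limit was not always enough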;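 further: 100% = mean luminescence of untreated wells and 0% = no signal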); conditions: H69AR lung tumor cells viability, ATP luminescence, 72 h; at 10 µM; stronger effect = lower value
[6] = MRP1 drug-resistance reversers in H69AR cells – cell-based, doxorubicin co-treatment, pilot screen (AID 601); conditions: CellTiter-Glo, 72 h, at 10 µM; for differential viability (reversal): stronger effect = higher value
[7] = yeast transport mutant growth inhibition pilot in 384-well plates, post-Golgi transport modulator project (AID 636; in the data active means inhibition above about 31%); conditions: absorbance 615 nm, about 18 h, stronger effect = higher value
[8] = growth suppression of yeast trafficking mutant, preliminary HTS, modulators of trafficking downstream of Golgi apparatus project, 1536-format plate, OD 615 nm (AID 637; in the data active means inhibition above about 30%); conditions: yeast transport mutant growth, absorbance 615 nm, 18 h; stronger effect = higher value
[9] = H69AR cells + 2 uM doxorubicin, measured here: viability with 2 uM doxorubicin, stronger effect = lower value
[10] = H69AR cells, compound alone cytotoxicity

Sequence of Receptor tyrosine-protein kinase erbB-2 (Homo sapiens) (P04626 whole entry, looked up): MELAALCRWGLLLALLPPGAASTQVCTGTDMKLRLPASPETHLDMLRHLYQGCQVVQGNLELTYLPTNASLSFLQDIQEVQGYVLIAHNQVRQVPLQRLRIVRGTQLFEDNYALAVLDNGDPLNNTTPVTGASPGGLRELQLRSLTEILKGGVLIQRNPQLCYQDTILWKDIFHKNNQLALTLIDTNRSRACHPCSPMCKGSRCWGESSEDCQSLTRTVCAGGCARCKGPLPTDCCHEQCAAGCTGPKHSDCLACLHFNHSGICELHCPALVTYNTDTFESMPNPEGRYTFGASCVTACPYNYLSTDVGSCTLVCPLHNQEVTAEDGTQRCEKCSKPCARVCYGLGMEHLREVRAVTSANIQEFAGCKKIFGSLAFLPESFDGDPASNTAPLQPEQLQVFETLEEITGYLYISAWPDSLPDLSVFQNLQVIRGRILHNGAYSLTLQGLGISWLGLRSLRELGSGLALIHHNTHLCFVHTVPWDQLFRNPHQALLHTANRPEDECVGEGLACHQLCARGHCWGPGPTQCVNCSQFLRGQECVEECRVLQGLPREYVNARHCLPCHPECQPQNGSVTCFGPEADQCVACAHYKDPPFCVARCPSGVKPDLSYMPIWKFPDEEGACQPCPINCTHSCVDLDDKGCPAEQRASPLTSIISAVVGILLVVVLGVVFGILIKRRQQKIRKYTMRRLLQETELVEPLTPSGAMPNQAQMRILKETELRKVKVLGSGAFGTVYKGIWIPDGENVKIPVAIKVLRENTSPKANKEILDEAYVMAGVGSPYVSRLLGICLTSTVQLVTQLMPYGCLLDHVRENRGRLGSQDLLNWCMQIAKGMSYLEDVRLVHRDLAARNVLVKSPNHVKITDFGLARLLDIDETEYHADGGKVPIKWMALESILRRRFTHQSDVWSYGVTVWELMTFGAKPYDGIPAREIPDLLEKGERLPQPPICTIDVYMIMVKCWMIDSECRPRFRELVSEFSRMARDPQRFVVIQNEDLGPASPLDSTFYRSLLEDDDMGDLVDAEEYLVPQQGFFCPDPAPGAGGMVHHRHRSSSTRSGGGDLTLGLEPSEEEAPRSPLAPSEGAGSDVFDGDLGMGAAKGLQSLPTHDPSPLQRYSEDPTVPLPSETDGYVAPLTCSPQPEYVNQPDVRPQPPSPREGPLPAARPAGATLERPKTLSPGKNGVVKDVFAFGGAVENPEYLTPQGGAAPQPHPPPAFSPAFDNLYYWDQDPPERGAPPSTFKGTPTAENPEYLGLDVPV

SMILES | viability [1] | Her2 level [2] | viability [3] | viability [4] | viability [5] | differential viability (reversal) ([6]; H69AR cells + 2 uM doxorubicin) | viability [6, 9] | viability [6, 10] | inhibition [7] | inhibition [8]
CCN(c1c(C)n(C)n(-c2ccccc2)c1=O)S(C)(=O)=O | 98.5% | 79.5% (inactive) | 98.5% (inactive) | 102% (inactive) | 95.6% (inactive) | 6.92% (inactive) | 88.7% | 95.6% | -6.76% (inactive) | 4.29% (inactive)
CN(C)c1ccc(/C(=N\O)c2ccccc2)cc1 | 98.5% | 114% (inactive) | 98.5% (inactive) | 93.9% (inactive) | 92.8% (inactive) | 2.59% (inactive) | 90.3% | 92.8% | 0.13% (inactive) | -13.5% (inactive)
COc1ccc(OCC(O)Cn2c(Br)nc3c2c(=O)[nH]c(=O)n3C)cc1 (stereo not given) | 84% | 72% (inactive) | 84% (inactive) | 62.8% (inactive) | 28.5% (active) | -28.6% (inactive) | 57.1% | 28.5% | -4.4% (inactive) | 10.7% (inactive)
Cc1ccc(S(=O)(=O)CC(=O)N2CCCCCC2)cc1 | 85.5% | 100% (inactive) | 85.5% (inactive) | 78.1% (inactive) | 92.7% (inactive) | 1.99% (inactive) | 90.7% | 92.7% | -5% (inactive) | -6.07% (inactive)
CN(Cc1ccccc1)Cc1nc2c(c(=O)n(C)c(=O)n2C)n1Cc1ccc(Cl)cc1 | 67.5% | 102% (inactive) | 67.5% (inactive) | 84.1% (inactive) | 86% (inactive) | 1.76% (inactive) | 84.2% | 86% | -0.67% (inactive) | 7.05% (inactive)
Cc1c(C(=O)OCC(C)C)[nH]c2c1C(=O)CC(c1ccco1)C2 (stereo not given) | 80.5% | 58% (inactive) | 80.5% (inactive) | 18.5% (active) | 24.1% (active) | -22.6% (inactive) | 46.6% | 24.1% | -1.2% (inactive) | -3.28% (inactive)
Cc1cc(NC(=O)c2ccccc2Oc2ccccc2)no1 | 97% | 92.5% (inactive) | 97% (inactive) | 93.5% (inactive) | 110% (inactive) | 16.8% (inactive) | 93.5% | 110% | -5.33% (inactive) | 2.42% (inactive)
CC1(C)Cc2cccc(OCC(O)CN3CCN(c4ccccn4)CC3)c2O1 (stereo not given) | 84% | 94% (inactive) | 84% (inactive) | 86.1% (inactive) | 70.3% (inactive) | -17.7% (inactive) | 88% | 70.3% | -3.38% (inactive) | -7.3% (inactive)
COc1ccc(-c2nc3c(c(=O)n(C)c(=O)n3C)n2CC2CC(c3ccccc3)=NO2)cc1OC (stereo not given) | 85.5% | 85% (inactive) | 85.5% (inactive) | 63.4% (inactive) | 6.03% (active) | 1.44% (inactive) | 4.58% | 6.03% | -6.76% (inactive) | 2.22% (inactive)
Cc1cccc(N2CCN(Cc3c(C)n(C)n(-c4ccccc4)c3=O)CC2)c1C | 83.5% | 88.5% (inactive) | 83.5% (inactive) | 78.1% (inactive) | 83.9% (inactive) | 0.085% (inactive) | 83.8% | 83.9% | -2.47% (inactive) | -1.31% (inactive)
O=c1[nH]c(=O)n(C2CCCCCC2)c(O)c1C=NCc1ccc(F)cc1 | 90% | 86.5% (inactive) | 90% (inactive) | 90.1% (inactive) | 81.5% (inactive) | -4.79% (inactive) | 86.3% | 81.5% | -6.8% (inactive) | -2.22% (inactive)
COC(=O)c1sc(NC(=O)c2ccoc2C)nc1C | 110% | 118% (inactive) | 110% (inactive) | 61.8% (inactive) | 75.3% (inactive) | 2.44% (inactive) | 72.9% | 75.3% | -3.07% (inactive) | 8.06% (inactive)
COc1cc(OC)cc(-c2nnc(Nc3nc4c(F)cccc4s3)o2)c1 | 95.5% | 74% (inactive) | 95.5% (inactive) | 5.89% (active) | 69.4% (inactive) | -17.9% (inactive) | 87.3% | 69.4% | -5.07% (inactive) | 13.4% (inactive)
CCn1ncc(C2=NOC(C(=O)NCc3ccccc3)C2)c1C (stereo not given) | 91% | 82.5% (inactive) | 91% (inactive) | 43.2% (inactive) | 27.5% (active) | -33% (inactive) | 60.4% | 27.5% | -6.18% (inactive) | -1.9% (inactive)
Cc1ccc(S(=O)(=O)N2CCN(C(=O)CN3C(=O)NC4(CCOc5ccccc54)C3=O)CC2)cc1 (stereo not given) | 98.5% | 108% (inactive) | 98.5% (inactive) | 102% (inactive) | 101% (inactive) | 1.57% (inactive) | 99.8% | 101% | 4.08% (inactive) | -1.09% (inactive)

— PubChem BioAssay
